Experimental data taken from ChEMBL document CHEMBL2086240, “Enhanced cellular uptake and in vitro antitumor activity of short-chain fatty acid acylated daunorubicin-GnRH-III bioconjugates” (Eur J Med Chem, 2012).

Experiments:
HT-29 [1] = test: Cellular uptake in human HT-29 cells after 6 hrs by flow cytometer; format: ADME, cell-based; conditions: ht-29, 6 h
How it was run: (§1)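 Cells plated at 1 x 10^5 per well, grown 24 h at 37°C, then exposed to conjugate in serum-free medium (0.16–100 µM) for 6 h at 37°C. Cells detached with trypsin/EDTA, resuspended in FCS-free medium and analysed by flow cytometry. Read-out is the percentage of daunorubicin-positive living cells. Duplicate samples at each concentration; each experiment repeated twice.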

MCF7 [2] = test: Cellular uptake in human MCF7 cells after 6 hrs by flow cytometer; format: ADME, cell-based; conditions: mcf7, 6 h; how it was run: as §1
HT-29 [3] = test: Cytostatic activity against human HT-29 cells compound incubated for 6 hrs followed by compound wash out measured after 72 hrs by MTT assay; format: functional, cell-based
How it was run: (§2)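 Cells plated at 5×10^3 per well and grown 24 h. Exposed 6 h to compound in serum-free RPMI-1640 (2.6×10^-4–10^2 µM, six parallels per concentration), washed twice, then cultured 72 h in serum-containing medium. MTT added at 367 µg/mL final for 3.5 h; crystals dissolved in DMSO; OD540 minus OD620 read. Cytostasis% = [1−(OD_treated/OD_control)]×100; IC50 taken from a sigmoidal fit. Three independent experiments, averaged.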

MCF7 [4] = test: Cytostatic activity against human MCF7 cells compound incubated for 6 hrs followed by compound wash out measured after 72 hrs by MTT assay; format: functional, cell-based; how it was run: as §2
[5] = target: T1, Gonadotropin-releasing hormone receptor (Homo sapiens, UniProt P30968); test: Displacement of [125I][D-Trp6]GnRH1 from GnRH receptor expressed in human pituitary membrane by gamma counting; format: cell membranes
T1 sequence (P30968 whole entry): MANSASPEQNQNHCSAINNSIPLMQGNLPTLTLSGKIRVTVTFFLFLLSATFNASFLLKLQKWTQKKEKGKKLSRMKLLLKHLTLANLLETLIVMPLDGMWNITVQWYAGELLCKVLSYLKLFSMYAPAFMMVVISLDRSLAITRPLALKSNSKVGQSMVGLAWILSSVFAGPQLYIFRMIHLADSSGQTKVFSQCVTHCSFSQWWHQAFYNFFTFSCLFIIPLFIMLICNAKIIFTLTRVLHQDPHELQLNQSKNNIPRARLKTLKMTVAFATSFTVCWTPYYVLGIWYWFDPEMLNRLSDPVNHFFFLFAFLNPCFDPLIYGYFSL
How it was run: (§3)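 Membranes came from autopsy anterior pituitary or a surgical prostate cancer specimen, homogenized in 50 mM Tris-HCl pH 7.4 with protease inhibitors and ultracentrifuged. 50–160 µg protein was incubated with 60-80,000 cpm [125I][D-Trp6]GnRH-I and competitor (10^-12–10^-6 M). Bound ligand was pelleted through ice-cold 1.5% BSA buffer and gamma-counted. IC50 (50% inhibition of specific binding) came from curve fitting; mean ± SE of 2–3 experiments, duplicate or triplicate.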

[6] = target: T1, Gonadotropin-releasing hormone receptor; test: Displacement of [125I][D-Trp6]GnRH1 from GnRH receptor expressed in human prostate cancer membrane by gamma counting; format: cell membranes, Prostate gland; how it was run: as §3
[7] = Metabolic stability […] assessed as alpha-chymotrypsin-mediated compound degradation after 6 hrs by LC-MS analysis; format: ADME, cell-free; conditions: read-out: Drug degradation
How it was run: (§4)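 Digestion with α-chymotrypsin at an enzyme:substrate ratio of 1:50 (w/w) in 100 mM Tris-HCl/10 mM CaCl₂, pH 7.8, at 25°C. Aliquots taken at 5 min and 1, 2, 4, 6, 8 and 24 h, quenched with acetic acid, and analysed by LC-MS for intact conjugate and cleavage fragments.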

Serum = test: Metabolic stability […] assessed as alpha-chymotrypsin-mediated compound degradation after 24 hrs by LC-MS analysis; format: ADME, cell-free; how it was run: as §4
[8] = Drug metabolism in rat liver lysosomal homogenate after 2 hrs by LC-MS analysis; format: ADME, tissue-based; conditions: tissue homogenate
How it was run: (§5)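 Conjugate at 0.1 µg/µL in 0.2 M NaOAc pH 5.0, mixed 1:1 (w/w) with rat liver lysosomal homogenate (protein 17.4 µg/µL by BCA). Incubated at 37°C; aliquots taken at 5 min and 1, 2, 4, 6, 8 and 24 h. Fragments identified by ESI ion-trap LC-MS on a C18 column with a formic acid/acetonitrile gradient, positive mode, m/z 100–2500.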

[9] = Chemical stability of the compound in serum-free DMEM cell culture media after 6 hrs by RP-HPLC analysis; format: physicochemical
How it was run: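 Conjugate dissolved in water (20% of final volume), then diluted with serum-free DMEM to a final 0.5 mg/mL. Incubated at 37°C for 6 h with hourly sampling. Monitored by analytical RP-HPLC on a C18 or CN column, gradient of 0.1% TFA water/MeCN, detection at 220 nm.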

[10] = Drug metabolism in rat liver lysosomal homogenate after 24 hrs by LC-MS analysis; format: ADME, tissue-based; conditions: tissue homogenate; how it was run: as §5
[11] = Metabolic stability […] assessed as alpha-chymotrypsin-mediated compound degradation after 8 hrs by LC-MS analysis; format: ADME, cell-free; conditions: read-out: Drug degradation; how it was run: as §4
HT-29 [12] = test: Cellular uptake in human HT-29 cells at 20 uM after 6 hrs by flow cytometer; format: ADME, cell-based; conditions: ht-29, 6 h
How it was run: (§6)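 Cells were seeded at 1 x 10^5 per well and grown 24 h. MCF-7 were kept in DMEM and HT-29 in RPMI-1640, each with 10% FCS, at 37°C and 5% CO2. Cells were exposed to bioconjugate in serum-free medium (0.16–100 µM) for 6 h at 37°C, then detached with trypsin/EDTA. Flow cytometry gave % daunorubicin-positive living cells; duplicates, two independent experiments, mean ± SD.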

HT-29 [13] = test: Cellular uptake in human HT-29 cells at 100 uM after 6 hrs by flow cytometer; format: ADME, cell-based; conditions: ht-29, 6 h; how it was run: as §6
MCF7 [14] = test: Cellular uptake in human MCF7 cells at 20 uM after 6 hrs by flow cytometer; format: ADME, cell-based; conditions: mcf7, 6 h; how it was run: as §6
MCF7 [15] = test: Cellular uptake in human MCF7 cells at 100 uM after 6 hrs by flow cytometer; format: ADME, cell-based; conditions: mcf7, 6 h; how it was run: as §6
[16] = Metabolic stability in human serum assessed as alpha-chymotrypsin-mediated compound degradation after 4 hrs by LC-MS analysis; format: ADME, cell-free; conditions: Tris-HCl/CaCl2 buffer; in the assay text read “in Tris-HCl/CaCl2 buffer” for “in human serum”; read-out: Drug degradation; how it was run: as §4
[17] = Metabolic stability in presence of alpha-chymotrypsin assessed as compound remaining after 6 hrs by LC-MS analysis
MCF7 [18] = test: Cellular uptake in human MCF7 cells at 4 uM after 6 hrs by flow cytometer; format: ADME, cell-based; conditions: mcf7, 6 h; how it was run: as §1
[19] = Octanol-water partition coefficient, log P of the compound by shake flask method; format: physicochemical
How it was run: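 Shake-flask octanol/water partitioning with RP-HPLC quantitation. P calculated as the ratio of octanol to water HPLC peak areas, then converted to logP.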

| Drug uptake (HT-29 [1]) | Drug uptake (MCF7 [2]) | IC50 (HT-29 [3]) [µM] | IC50 (MCF7 [4]) [µM] | metabolised at 6 h [7] [%] | Stability (Serum) | Drug metabolism [8] | Stability [9] | Drug metabolism [10] | Structure (SMILES) | other results |
| --- | --- | --- | --- | --- | --- | --- | --- | --- | --- | --- |
| Dose-dependent effect | Dose-dependent effect | 17.2 | 3.6 | 45 | Unstable | Active | Stable | Active | CCC(=O)NCCCC[C@H](NC(=O)[C@H](Cc1c[nH]c2ccccc12)NC(=O)[C@H](Cc1cnc[nH]1)NC(=O)[C@@H]1CCC(=O)N1)C(=O)N[C@@H](Cc1cnc[nH]1)C(=O)N[C@@H](CC(=O)O)C(=O)N[C@@H](Cc1c[nH]c2ccccc12)C(=O)N[C@@H](CCCCNC(=O)CO/N=C(\C)[C@]1(O)Cc2c(O)c3c(c(O)c2[C@@H](O[C@H]2C[C@H](N)[C@H](O)[C@H](C)O2)C1)C(=O)c1c(OC)cccc1C3=O)C(=O)N1CCC[C@H]1C(=O)NCC(N)=O |  |
| Dose-dependent effect | Dose-dependent effect | 2 | 2.2 | 90 | Unstable | Active | Stable | Active | COc1cccc2c1C(=O)c1c(O)c3c(c(O)c1C2=O)C[C@@](O)(/C(C)=N/OCC(=O)NCCCC[C@H](NC(=O)[C@H](Cc1c[nH]c2ccccc12)NC(=O)[C@H](CC(=O)O)NC(=O)[C@H](Cc1cnc[nH]1)NC(=O)[C@H](CCCCNC(=O)C(C)C)NC(=O)[C@H](Cc1c[nH]c2ccccc12)NC(=O)[C@H](Cc1cnc[nH]1)NC(=O)[C@@H]1CCC(=O)N1)C(=O)N1CCC[C@H]1C(=O)NCC(N)=O)C[C@@H]3O[C@H]1C[C@H](N)[C@H](O)[C@H](C)O1 | Drug uptake (HT-29 [12]): 96.9%; Drug uptake (HT-29 [13]): 99.9%; Drug uptake (MCF7 [14]): 93.3%; Drug uptake (MCF7 [15]): 99.7%; metabolised at 4 h [16]: 60%; remaining at 6 h [17]: 10% |
| Dose-dependent effect | Dose-dependent effect | 8.1 | 2.6 |  |  |  |  |  | COc1cccc2c1C(=O)c1c(O)c3c(c(O)c1C2=O)C[C@@](O)(/C(C)=N/OCC(=O)NCCCC[C@H](NC(=O)[C@H](Cc1c[nH]c2ccccc12)NC(=O)[C@H](CC(=O)O)NC(=O)[C@H](Cc1cnc[nH]1)NC(=O)[C@H](CCCCN)NC(=O)[C@H](Cc1c[nH]c2ccccc12)NC(=O)[C@H](Cc1cnc[nH]1)NC(=O)[C@@H]1CCC(=O)N1)C(=O)N1CCC[C@H]1C(=O)NCC(N)=O)C[C@@H]3O[C@H]1C[C@H](N)[C@H](O)[C@H](C)O1 |  |

Continued, compound first:

| Structure (SMILES) | Drug uptake (HT-29 [1]) | Drug uptake (MCF7 [2]) | IC50 (HT-29 [3]) [µM] | IC50 (MCF7 [4]) [µM] | metabolised at 6 h [7] [%] | Stability (Serum) | Drug metabolism [8] | Stability [9] | Drug metabolism [10] | other results |
| --- | --- | --- | --- | --- | --- | --- | --- | --- | --- | --- |
| COc1cccc2c1C(=O)c1c(O)c3c(c(O)c1C2=O)C[C@@](O)(/C(C)=N/OCC(=O)NCCCC[C@@H](NC(=O)[C@H](Cc1ccc(O)cc1)NC(=O)[C@H](CO)NC(=O)[C@H](Cc1c[nH]c2ccccc12)NC(=O)[C@H](Cc1cnc[nH]1)NC(=O)[C@@H]1CCC(=O)N1)C(=O)N[C@@H](CC(C)C)C(=O)N[C@@H](CCCNC(=N)N)C(=O)N1CCC[C@H]1C(=O)NCC(N)=O)C[C@@H]3O[C@H]1C[C@H](N)[C@H](O)[C@H](C)O1 | Dose-dependent effect | Dose-dependent effect | 20.2 | 4.1 |  |  |  |  |  | IC50 [5]: 0.00162 µM; IC50 [6]: 0.0165 µM |
| COc1cccc2c1C(=O)c1c(O)c3c(c(O)c1C2=O)C[C@@](O)(/C(C)=N/OCC(=O)NCCCC[C@H](NC(=O)[C@H](Cc1c[nH]c2ccccc12)NC(=O)[C@H](CC(=O)O)NC(=O)[C@H](Cc1cnc[nH]1)NC(=O)[C@H](CCCCNC(=O)CC(C)C)NC(=O)[C@H](Cc1c[nH]c2ccccc12)NC(=O)[C@H](Cc1cnc[nH]1)NC(=O)[C@@H]1CCC(=O)N1)C(=O)N1CCC[C@H]1C(=O)NCC(N)=O)C[C@@H]3O[C@H]1C[C@H](N)[C@H](O)[C@H](C)O1 | Dose-dependent effect | Dose-dependent effect | 16.4 | 2.5 | 34 | Unstable | Active | Stable | Active | metabolised at 8 h [11]: 50% |
| C/C=C/C(=O)NCCCC[C@H](NC(=O)[C@H](Cc1c[nH]c2ccccc12)NC(=O)[C@H](Cc1cnc[nH]1)NC(=O)[C@@H]1CCC(=O)N1)C(=O)N[C@@H](Cc1cnc[nH]1)C(=O)N[C@@H](CC(=O)O)C(=O)N[C@@H](Cc1c[nH]c2ccccc12)C(=O)N[C@@H](CCCCNC(=O)CO/N=C(\C)[C@]1(O)Cc2c(O)c3c(c(O)c2[C@@H](O[C@H]2C[C@H](N)[C@H](O)[C@H](C)O2)C1)C(=O)c1c(OC)cccc1C3=O)C(=O)N1CCC[C@H]1C(=O)NCC(N)=O | Dose-dependent effect | Dose-dependent effect | 13.6 | 1.6 | 50 | Unstable | Active | Stable | Active |  |
| CCCCCCCCCCCCCC(=O)NCCCC[C@H](NC(=O)[C@H](Cc1c[nH]c2ccccc12)NC(=O)[C@H](Cc1cnc[nH]1)NC(=O)[C@@H]1CCC(=O)N1)C(=O)N[C@@H](Cc1cnc[nH]1)C(=O)N[C@@H](CC(=O)O)C(=O)N[C@@H](Cc1c[nH]c2ccccc12)C(=O)N[C@@H](CCCCNC(=O)CO/N=C(\C)[C@]1(O)Cc2c(O)c3c(c(O)c2[C@@H](O[C@H]2C[C@H](N)[C@H](O)[C@H](C)O2)C1)C(=O)c1c(OC)cccc1C3=O)C(=O)N1CCC[C@H]1C(=O)NCC(N)=O | Dose-dependent effect | Dose-dependent effect | 37.4 | 6.8 |  |  | Active | Stable | Active | Drug uptake (MCF7 [18]): 41.3%; logP [19]: -0.596 |
| CCCCCC(=O)NCCCC[C@H](NC(=O)[C@H](Cc1c[nH]c2ccccc12)NC(=O)[C@H](Cc1cnc[nH]1)NC(=O)[C@@H]1CCC(=O)N1)C(=O)N[C@@H](Cc1cnc[nH]1)C(=O)N[C@@H](CC(=O)O)C(=O)N[C@@H](Cc1c[nH]c2ccccc12)C(=O)N[C@@H](CCCCNC(=O)CO/N=C(\C)[C@]1(O)Cc2c(O)c3c(c(O)c2[C@@H](O[C@H]2C[C@H](N)[C@H](O)[C@H](C)O2)C1)C(=O)c1c(OC)cccc1C3=O)C(=O)N1CCC[C@H]1C(=O)NCC(N)=O | Dose-dependent effect | Dose-dependent effect | 20.1 | 1.5 | 30 |  | Active | Stable | Active | Drug degradation (Serum): 90% |
